This is one part of a sample in which hits are shown more often than they occur.
KDM4C inh: KDM4C (human) demethylase inhibition | AID 720574 | GST-KDM4C 2-372, H3K9me3 peptide, LANCE TR-FRET | Q9H3R0 | inhibition, % at 12.5 µM | 96,000 tested, 0.15% active;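 active means mean replicate inhibition above about 25%, with at least 55% of replicates also reaching it, limit read from the data, passing the limit was not always enough; inconclusive means only one of those two conditions met; inactive means neither condition met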
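Assay system: GST-GASC-1 enzyme fragment 2-372 | Amount: 10 nM enzyme | Medium: HEPES buffer, pH 7.5, plus ascorbate | Reagent: H3K9me3 peptide substrate, Fe(II), 2-oxoglutarate | Doses: Single-point compound screen | Incubation: 30 min demethylation and 1 h detection at room temperature | Measured by: LANCE TR-FRET, excitation 340 nm, emissions 618 and 671 nm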
T cruzi growth-1: blocks T. cruzi growth in NIH3T3 culture | T. cruzi beta-gal in NIH3T3, GalScreen luminescence, 90 h | inhibition, % at 8.34 µM | 77,000 tested, 5.9% active | AID 624255;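 active means mean inhibition above about 93%, with at least 55% of replicates each passing it, limit read from the data, passing the limit was not always enough; inconclusive means only one of those two conditions holds; inactive means neither condition holds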
IDH1 mut inh: blocks human IDH1 R132H reductase activity; 70,000 tested, 0.18% active; inhibition, % at 10 µM; diaphorase/resazurin fluorescence, 60 min; AID 624101; in the data active means inhibition above about 34%; inconclusive means no clear call, values can overlap the other calls; inactive means below about 11%;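 further: 0% = DMSO and 100% = no enzyme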
Target sequence (O75874 whole entry R132H): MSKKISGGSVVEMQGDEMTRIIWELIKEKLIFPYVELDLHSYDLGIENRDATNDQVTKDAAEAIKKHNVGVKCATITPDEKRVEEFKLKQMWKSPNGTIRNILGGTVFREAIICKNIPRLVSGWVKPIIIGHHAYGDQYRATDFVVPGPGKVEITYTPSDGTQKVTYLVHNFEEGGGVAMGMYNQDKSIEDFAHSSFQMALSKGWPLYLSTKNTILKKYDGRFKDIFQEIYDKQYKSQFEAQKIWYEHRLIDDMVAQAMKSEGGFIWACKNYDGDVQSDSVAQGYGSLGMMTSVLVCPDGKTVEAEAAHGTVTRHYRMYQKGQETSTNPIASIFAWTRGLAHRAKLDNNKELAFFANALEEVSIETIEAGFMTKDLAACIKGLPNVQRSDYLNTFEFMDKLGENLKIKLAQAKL
T cruzi growth-2: Trypanosoma cruzi proliferation inhibition; 5,600 tested, 72% active; T. cruzi beta-gal in NIH3T3, GalScreen luminescence, 90 h; inhibition, % at 8.35 µM; AID 651739; shares compounds with T cruzi growth-1;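 active means mean replicate inhibition above about 95% and at least 55% of replicates individually reaching it, limit read from the data; inconclusive means only one of the two criteria is met; inactive means neither criterion is met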
T cruzi growth-3: inhibitors of T. cruzi proliferation; shares compounds with T cruzi growth-1; inhibition, % at 2.09 µM; T. cruzi beta-gal in NIH3T3, GalScreen luminescence, 90 h; 5,600 tested, 21% active;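 active means mean inhibition above about 95%, with at least 55% of replicates also reaching it, limit read from the data; inconclusive means meets just one of the two conditions; inactive means meets neither condition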;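 further: plate controls were neutral control median for no effect and positive control median for full effect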
NIH3T3 tox: kills mouse NIH/3T3 fibroblasts | shares compounds with T cruzi growth-1 | NIH/3T3 viability, CellTiter-Glo ATP luminescence, 90 h | cytotoxicity (signal decrease), % at 8.35 µM | 5,600 tested, 14% active;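 active means mean signal decrease across replicates above about 35% based on untreated-well scatter, with enough replicates individually passing, limit read from the data; inconclusive means no rule stated though some were filed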;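 further: 0% = median of neutral control wells and 100% = median of positive control wells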
NIH3T3 tox 2: NIH/3T3 (mouse) viability loss | shares compounds with T cruzi growth-1 | NIH/3T3 viability, CellTiter-Glo ATP luminescence, 90 h | inhibition, % at 24.9 µM | 5,600 tested, 56% active | AID 651744;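 active means mean loss of cell viability signal at or above a set limit, and enough replicates individually reaching it; inconclusive means meets only the mean limit or only the replicate share; inactive means meets neither condition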;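 further: 0% = median of neutral control wells and 100% = median of positive control wells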
An asterisk follows results filed as active; ? = inconclusive; nt = no result given; ! = not active in a repeat.

SMILES	KDM4C inh	T cruzi growth-1	IDH1 mut inh	T cruzi growth-2	T cruzi growth-3	NIH3T3 tox	NIH3T3 tox 2
CC(=O)O[C@H]1C[C@@H](OC(C)=O)C(C)(C)C2C[C@@H](OC(C)=O)[C@@]3(C)C4=CC(=O)O[C@@H](c5ccoc5)[C@]4(C)CCC3[C@]21C (some centres undefined)	nt	nt	0	nt	nt	nt	nt
COC(=O)Nc1scc(-c2ccccc2)c1C(=O)NCc1ccco1	nt	nt	0	nt	nt	nt	nt
CC(C)CC#Cc1ccc2c(c1)O[C@@H](CN(C)Cc1cncnc1)[C@H](C)CN([C@H](C)CO)S2(=O)=O	0	52	0	nt	nt	nt	nt
CC(C)C#Cc1ccc([C@@H]2[C@@H](CO)N3CCCCN(S(=O)(=O)Cc4ccccc4)C[C@@H]23)cc1	-1	101*	nt	105*	84	37*	104*
CCCN(C)C[C@@H]1Oc2cc(C#Cc3ccc(F)cc3)ccc2S(=O)(=O)N([C@@H](C)CO)C[C@H]1C	2	94*	1	105*	40	31	106*
O=C(CSc1ccccn1)Nc1cccc(F)c1	nt	nt	-1	nt	nt	nt	nt
COc1ccc(S(=O)(=O)Nc2ccc3c(c2)CC(=O)N([C@H](C)CO)C[C@@H](C)[C@H](CN(C)Cc2ccccc2)O3)cc1	-1	104*	0	109*	99*	-4	7
O=C(Nc1c(Cl)cc(Cl)cc1C(=O)NCc1ccco1)c1cccc([N+](=O)[O-])c1	nt	nt	0	nt	nt	nt	nt
O=C(CSc1ccccn1)Nc1ccc(Oc2ccccc2)cc1	nt	nt	0	nt	nt	nt	nt
O=C1C(=O)N(CCCn2ccnc2)C(c2ccccc2)C1C(=O)c1ccco1 (centres undefined)	nt	nt	2	nt	nt	nt	nt
OC[C@H]1[C@@H](c2ccc(C3=CCCC3)cc2)[C@@H]2CN(CCC(F)(F)F)CCCCN12	nt	34	nt	nt	nt	nt	nt
COc1cccc(S(=O)(=O)N(C)C[C@H]2OCc3ccccc3-c3ccccc3C(=O)N([C@H](C)CO)C[C@@H]2C)c1	0	?	0	82	7	-16	16
CC(C)(O)C#Cc1ccc([C@H]2[C@H](CO)N3CCCCN(C(=O)c4ccc(F)cc4)C[C@@H]23)cc1	-1	122*	nt	?	-11	13	20
C[C@H](CO)N1C[C@H](C)[C@H](CN(C)C(=O)Nc2ccnc(N3CCOCC3)c2)OCc2ccccc2-c2ccccc2C1=O	-1	110*	nt	?	85	4	24
CCCNC(=O)N1[C@@H](C#N)[C@@H](c2ccc(C#Cc3ccc(F)cc3)cc2)[C@@H]1CO	1	103*	nt	107*	103*	-1	?
COc1ccc2[nH]c(=O)c(CN(C)S(=O)(=O)c3ccc(C)cc3)cc2c1	nt	nt	0	nt	nt	nt	nt
Cc1cc(C)nc(/N=C2\NC(=O)CC(C(=O)O)N2c2cccc(C(F)(F)F)c2)n1 (centres undefined)	nt	nt	0	nt	nt	nt	nt
CC(C)CC#Cc1ccc2c(c1)O[C@@H](CN(C)C(=O)C1CCCCC1)[C@@H](C)CN([C@@H](C)CO)S2(=O)=O	5	113*	0	?	?	2	105*
O=C(Nc1ccccc1F)N1CCCCN2[C@H](C1)[C@@H](c1ccc(C#Cc3cccnc3)cc1)[C@@H]2CO	0	104*	nt	106*	39	26	65*
CCn1c(SCC(=O)N2c3ccccc3CCc3ccccc32)nnc1-c1ccco1	nt	nt	0	nt	nt	nt	nt
N#CC(C(=Nc1ccccc1)SCc1ccc(Cl)cc1)c1nc2ccccc2[nH]1 (centres undefined)	nt	nt	0	nt	nt	nt	nt
C[C@@]12C[C@@H](c3ccoc3)OC(=O)[C@H]1CC[C@@]1(C)C(C(=O)O)=CCC[C@@H]21	nt	nt	0	nt	nt	nt	nt
Cc1sc(NC(=O)c2cc3ccccc3oc2=O)c(C(=O)NCc2cccnc2)c1C	nt	nt	0	nt	nt	nt	nt
C[C@H](CO)N1C[C@H](C)[C@H](CN(C)C(=O)Nc2ccc3c(c2)OCO3)OCCCC[C@H](C)Oc2ccc(NC(=O)Nc3cccc4ccccc34)cc2C1=O	-2	62	1	nt	nt	nt	nt
C[C@H]1CN([C@@H](C)CO)C(=O)Cc2cc(NC(=O)Cc3cn(C)c4ccccc34)ccc2O[C@@H]1CN(C)Cc1ccc(-c2ccccc2)cc1	-5	98*	1	103*	82	20	20
SMILES	KDM4C inh	T cruzi growth-1	IDH1 mut inh	T cruzi growth-2	T cruzi growth-3	NIH3T3 tox	NIH3T3 tox 2
Cc1nc(-c2ccccc2)sc1C(=O)C1C(=O)C(=O)N(CCCN2CCOCC2)C1c1cccs1 (centres undefined)	nt	nt	0	nt	nt	nt	nt
O=[N+]([O-])c1cccc(NC(=S)NCCn2cc(Br)cn2)c1	nt	nt	0	nt	nt	nt	nt
O=C(CSc1nc2ccccc2c(=O)[nH]1)Nc1ccccc1C(=O)c1ccccc1	nt	nt	0	nt	nt	nt	nt
C[C@H](CO)N1C[C@H](C)[C@H](CN(C)C(=O)c2ccc3c(c2)OCO3)Oc2cc(/C=C/c3ccccc3)ccc2S1(=O)=O	-1	106*	3	104*	92	19	27*
CC(=O)Nc1ccc(-c2nnc(SCC(=O)Nc3ccc(Cl)cc3Cl)n2C)cc1	nt	nt	0	nt	nt	nt	nt
CN(CC(=O)Nc1cc(C(F)(F)F)ccc1Cl)S(=O)(=O)c1ccc2ccccc2c1	nt	nt	0	nt	nt	nt	nt
O=C(c1ccc(F)cc1)N1CCCCN2[C@H](CO)[C@H](c3ccc(C#CC4(O)CCCC4)cc3)[C@@H]2C1	-1	107*	nt	103*	-23	13	18
C[C@H](CO)N1C[C@H](C)[C@H](CN(C)S(=O)(=O)c2cccs2)OCCCC[C@H](C)Oc2ccc(NC(=O)Nc3ccc4c(c3)OCO4)cc2C1=O	14	86*	1	106*	53	16	27*
CS(=O)(=O)N(CC(=O)NC1CC2CCC1C2)c1cc(Cl)cc(Cl)c1 (centres undefined)	nt	nt	-1	nt	nt	nt	nt
CCS(=O)(=O)N1CCCCN2[C@H](C1)[C@@H](c1ccc(-c3ccccc3)cc1)[C@@H]2CO	0	68	nt	nt	nt	nt	nt
OC[C@@H]1[C@H](c2ccc(-c3cccc(F)c3)cc2)[C@@H]2CN(Cc3cncnc3)CCCCN12	0	123*	nt	102*	68	-4	9
CSc1ncc(Cl)c(C(=O)Nc2sc3c(c2C(=O)NCc2ccco2)CCC3)n1	nt	nt	0	nt	nt	nt	nt

From PubChem
